A short description of data set [1]: Tmax in BALB/cAnNCrl mouse at 10 mg/kg, po. The following applies: in vivo.
Data set [2] can be described thus: Ratio of Cmax in BALB/cAnNCrl mouse to GI50 for human WM266.4 cells.
Data set [3] deals with T1, Serine/threonine-protein kinase B-raf (Homo sapiens, UniProt P15056, V600E). Put plainly: Inhibition of B-Raf V600E mutant. In short, it runs like this:
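Enzymatic IC50 determined in vitro against purified V600E BRAF.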

Data set [4] is described as follows: Growth inhibition of human WM266.4 cells expressing BRAF V600E mutant after 5 days by SRB assay. Format: functional. The following applies: WM 266-4, 120 h. The procedure, abridged:
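Antiproliferative SRB assay in WM266.4 (BRAF mutant), WM1361 (NRAS mutant) and D24 (BRAF/NRAS wild-type) melanoma cells, with GI50 derived from the assay.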
Background: Sulforhodamine B stains cellular protein and so reports cell mass.

A short description of data set [5]: Oral bioavailability in BALB/cAnNCrl mouse at 10 mg/kg. The following applies: in vivo.
A short description of data set [6]: Cmax in BALB/cAnNCrl mouse at 10 mg/kg, po. The following applies: in vivo.
A short description of data set [7]: Half life in BALB/cAnNCrl mouse at 10 mg/kg, po. The following applies: in vivo.
For data set [8], the target named is T1, Serine/threonine-protein kinase B-raf. Description: Inhibition of BRAF V600E mutant-mediated ERK phosphorylation in human WM266.4 cells. Format: cell-based. The procedure, abridged:
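Cellular IC50 for inhibition of phosphoERK formation.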

Structures are written as SMILES.

T1 sequence (P15056 2-766 V600E limits assumed): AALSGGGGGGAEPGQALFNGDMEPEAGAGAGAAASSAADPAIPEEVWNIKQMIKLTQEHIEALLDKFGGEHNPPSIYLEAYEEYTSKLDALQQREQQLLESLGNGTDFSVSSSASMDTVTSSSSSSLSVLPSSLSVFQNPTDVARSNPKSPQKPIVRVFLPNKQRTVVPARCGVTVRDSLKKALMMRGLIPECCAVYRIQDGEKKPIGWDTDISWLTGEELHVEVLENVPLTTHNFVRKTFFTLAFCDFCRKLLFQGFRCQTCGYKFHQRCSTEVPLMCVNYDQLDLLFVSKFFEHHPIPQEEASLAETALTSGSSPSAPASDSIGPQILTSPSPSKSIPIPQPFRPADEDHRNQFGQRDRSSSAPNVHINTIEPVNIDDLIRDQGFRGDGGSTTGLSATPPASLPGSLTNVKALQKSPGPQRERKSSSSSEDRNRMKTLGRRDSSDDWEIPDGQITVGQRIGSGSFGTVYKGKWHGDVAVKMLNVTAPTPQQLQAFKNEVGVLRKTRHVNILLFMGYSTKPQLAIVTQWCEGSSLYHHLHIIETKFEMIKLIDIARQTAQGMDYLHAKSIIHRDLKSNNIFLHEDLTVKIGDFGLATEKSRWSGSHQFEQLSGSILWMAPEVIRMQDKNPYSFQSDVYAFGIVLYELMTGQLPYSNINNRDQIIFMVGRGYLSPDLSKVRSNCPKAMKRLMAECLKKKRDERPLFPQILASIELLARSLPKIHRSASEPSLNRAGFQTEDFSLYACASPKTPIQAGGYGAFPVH

The Tmax is the time from dosing to the highest level. In general, IC50 refers to the concentration needed to halve the response being measured. A high value points to weaker potency in that assay. For orientation: GI50 means the concentration at which growth is held to half of that of the control. Higher therefore signals less potent growth inhibition. Usually bioavailability stands for dose-corrected exposure relative to a reference, in per cent. Read a low bioavailability as poor availability. In general, Cmax refers to the highest concentration seen after dosing. A word on the half-life: it is how long it takes for the measured level to halve. Low readings indicate rapid decline, high ones slow decline. In the case of `CC(C)(C)c1cc(NC(=O)Nc2ccc(Oc3ccnc4[nH]c(=O)cnc34)c3ccccc23)n(-c2ccccc2)n1`, the Tmax in data set [1] worked out at 0.25 h. For the same molecule, in data set [2], the Ratio was 130. For the same molecule, the values for the IC50 in data set [3] and in data set [8] were 77 nM and 8 nM, respectively. Moreover, in data set [4], the GI50 turned out to be 105 nM. In addition, in data set [5], the bioavailability was found to be 7%. This molecule yielded a Cmax in data set [6] of 14.2 µM. This molecule also gave a half-life in data set [7] of 1.7 h.
With `Cc1ccc(-n2nc(C(C)(C)C)cc2NC(=O)Nc2ccc(Oc3ccnc4[nH]c(=O)cnc34)cc2)cc1`, in data set [1], the Tmax was 0.5 h. Also, in data set [2], the Ratio turned out to be 510. For the same molecule, the GI50 in data set [4] was determined as 62 nM. In data set [5], this molecule came in with a bioavailability of 17%. This molecule also displayed a Cmax in data set [6] of 31.9 µM. The molecule also showed a half-life in data set [7] of 6.3 h. Half-maximal inhibition in data set [8] (IC50) was put at 96 nM.
For the molecule `Cc1nc2c(Oc3ccc(NC(=O)Nc4cc(C(F)(F)F)ccc4F)c4ccccc34)ccnc2[nH]c1=O`, the Tmax in data set [1] was found to be 3 h. Besides, the IC50 in data set [3] turned out to be 4 nM; in data set [8] it was 62 nM. In data set [4], this molecule yielded a GI50 of 36 nM. Further, the bioavailability in data set [5] was determined as 4%. This molecule displayed a maximum concentration (Cmax) in data set [6] of 0.316 µM.
With `Cc1ccc(-n2nc(C(C)(C)C)cc2NC(=O)Nc2ccc(Oc3ccnc4[nH]c(=O)c(=O)[nH]c34)cc2F)cc1`, in data set [1], the Tmax was 3 h. For the same molecule, the Ratio in data set [2] was 70. Besides, the figures for the 50% inhibitory concentration (IC50) in data set [3] and in data set [8] were 90 nM and 75 nM, respectively. Growth in data set [4] was halved (GI50) at 79 nM. In addition, the bioavailability in data set [5] turned out to be 1%. This molecule also registered a Cmax in data set [6] of 5.54 µM. The molecule further showed a half-life in data set [7] of 5.4 h.
Take `CC(C)(C)c1cc(NC(=O)Nc2cccc(Oc3ccnc4[nH]c(=O)cnc34)c2)n(-c2ccccc2)n1`: the Tmax in data set [1] worked out at 0.5 h. The Ratio in data set [2] was 170. For the same molecule, the concentration for half-maximal inhibition (IC50) in data set [3] is 58 nM; in data set [8] it was 280 nM. It took 170 nM to inhibit growth in data set [4] by half (GI50). The same molecule yielded a bioavailability in data set [5] of 6%. This molecule also came in with a maximum concentration (Cmax) in data set [6] of 29.5 µM. Moreover, in data set [7], the half-life is 1.4 h.
With `CSc1cc(Oc2ccnc3[nH]c(=O)cnc23)ccc1NC(=O)Nc1cc(C(C)(C)C)nn1-c1ccc(C)cc1`, in data set [1], the Tmax amounted to 3 h. For the same molecule, in data set [2], the Ratio is recorded as 101200. In addition, the IC50 came out at 19 nM in data set [3] and 5 nM in data set [8]. In data set [4], this molecule yielded a GI50 of 1 nM. Besides, in data set [5], the bioavailability amounted to 71%. Further, the highest concentration (Cmax) in data set [6] worked out at 101 µM. In addition, in data set [7], the half-life is 7.9 h.
`O=C(Nc1ccc(Oc2ccnc3ncc(=O)[nH]c23)cc1)Nc1ccc(Cl)c(C(F)(F)F)c1`: the IC50 was 1290 nM in data set [3] and greater than 100000 nM in data set [8]. Also, in data set [4], growth was halved (GI50) at 8800 nM.
For `CSc1cc(Oc2ccnc3ncc(=O)[nH]c23)ccc1NC(=O)Nc1ccc(Cl)c(C(F)(F)F)c1`, in that order: 71 nM, 3990 nM and 4300 nM.
On to `Cc1ccc(-n2nc(C(C)(C)C)cc2NC(=O)Nc2ccc(Oc3ccnc4nc(N5CCOCC5)cnc34)cc2F)cc1`, for which the IC50 is greater than 10000 nM in data set [3] and 280 nM in data set [8]. For the same molecule, the GI50 in data set [4] came out at 235 nM.
On the same counts, the results for `Nc1nc2nccc(Oc3ccc(NC(=O)Nc4cc(C(F)(F)F)ccc4F)c4ccccc34)c2[nH]c1=O` are 43 nM, 229 nM and 204 nM.
As to `Cc1ccc(-n2nc(C(C)(C)C)cc2NC(=O)Nc2ccc(Oc3ccnc4nc(N)c(=O)[nH]c34)cc2F)cc1`, the IC50 in data set [3] was 222 nM; in data set [8] it was 70 nM. Moreover, growth in data set [4] was halved (GI50) at 128 nM.
On the same counts, the results for `O=C(Nc1ccc(Oc2ccnc3[nH]nnc23)cc1F)Nc1cc(C(F)(F)F)ccc1F` are 69 nM, 24000 nM and 39000 nM.
For the molecule `CC(C)(C)c1cc(NC(=O)Nc2ccc(Oc3ccnc4[nH]c(=O)c(=O)[nH]c34)cc2F)n(-c2ccccc2)n1`, the figures for the IC50 in data set [3] and in data set [8] were 190 nM and 273 nM, respectively. In data set [4], this molecule registered a GI50 of 299 nM.
For `CN(C)c1nc2c(Oc3ccc(NC(=O)Nc4cc(C(C)(C)C)nn4-c4ccccc4)c(F)c3)ccnc2[nH]1`, in that order: 1670 nM, 1700 nM and 574 nM.
For `CN(C)Cc1nc2c(Oc3ccc(NC(=O)Nc4cc(C(F)(F)F)ccc4F)c(F)c3)ccnc2[nH]1`, in that order: 730 nM, greater than 10000 nM and 1400 nM.
For `O=C(Nc1ccc(Oc2ccnc3[nH]c(=O)cnc23)cc1F)Nc1cc(C(F)(F)F)ccc1F`, the IC50 in data set [3] came to 4 nM; in data set [8] it was 780 nM. For the same molecule, growth in data set [4] was halved (GI50) at 1300 nM.
On the same counts, the results for `CN1CCN(c2cnc3c(Oc4ccc(NC(=O)Nc5cc(C(C)(C)C)nn5-c5ccccc5)c(F)c4)ccnc3n2)CC1` are 4100 nM, 750 nM and 417 nM.
For `Cc1ccc(-n2nc(C(C)(C)C)cc2NC(=O)Nc2ccc(Oc3ccnc4[nH]c(=O)c(C)nc34)c3ccccc23)cc1`, in that order: 99 nM, 5 nM and 75 nM.
`Cc1ccc(-n2nc(C(C)(C)C)cc2NC(=O)Nc2ccc(Oc3ccnc4nc(C)c(=O)[nH]c34)c3ccccc23)cc1`: the values for the IC50 in data set [3] and in data set [8] were 17000 nM and 176 nM, respectively. This molecule came in with a GI50 in data set [4] of 1500 nM.
With `CSc1cc(Oc2ccnc3ncc(=O)[nH]c23)ccc1NC(=O)Nc1cc(C(F)(F)F)ccc1F`, the values for the IC50 in data set [3] and in data set [8] were 246 nM and 6600 nM, respectively. In data set [4], this molecule gave a GI50 of 5000 nM.
Take `Cc1ccc(-n2nc(C(C)(C)C)cc2NC(=O)Nc2ccc(Oc3ccnc4c3NCC(=O)N4)cc2F)cc1`: the results for the IC50 in data set [3] and in data set [8] were 51 nM and 11 nM, respectively. The same molecule registered a GI50 in data set [4] of 34 nM.
Regarding `O=C(Nc1cc(C(F)(F)F)ccc1F)Nc1ccc(Oc2ccnc3ncc(=O)[nH]c23)c2ccccc12`, the IC50 came to 84 nM in data set [3] and 2070 nM in data set [8]. Halving of growth in data set [4] (GI50) required 486 nM.
For `O=C(Nc1ccc(Cl)c(C(F)(F)F)c1)Nc1ccc(Oc2ccnc3[nH]c(=O)cnc23)cc1F`, in that order: 6 nM, 660 nM and 1300 nM.
For `Nc1nc2c(Oc3ccc(NC(=O)Nc4cc(C(F)(F)F)ccc4F)c(F)c3)ccnc2[nH]c1=O`, the IC50 worked out at 30 nM in data set [3] and 1550 nM in data set [8]. Besides, in data set [4], the GI50 was found to be 1550 nM.
Turning to `O=C(Nc1ccc(Cl)c(C(F)(F)F)c1)Nc1ccc(Oc2ccnc3ncc(=O)[nH]c23)cc1F`, the IC50 was determined as 59 nM in data set [3] and 16000 nM in data set [8]. In addition, the GI50 in data set [4] was found to be 3900 nM.
For `CC(C)(C)c1cccc(C(=O)Nc2cccc(Oc3ccnc4[nH]c(=O)cnc34)c2)c1`, in that order: 7 nM, 850 nM and 1700 nM.
Regarding `Cc1ccc(-n2nc(C(C)(C)C)cc2NC(=O)Nc2ccc(Oc3ccnc4[nH]c(S)nc34)cc2F)cc1`, the Tmax in data set [1] was 3 h. The Ratio in data set [2] amounted to 76. Besides, the IC50 was determined as 310 nM in data set [3] and 55 nM in data set [8]. In data set [4], this molecule returned a 50% growth inhibitory concentration (GI50) of 154 nM. The molecule also showed a bioavailability in data set [5] of 13%. In data set [6], the peak level (Cmax) was 11.7 µM. This molecule also gave a half-life in data set [7] of 3.3 h.
`Cc1ccc(-n2nc(C(C)(C)C)cc2NC(=O)Nc2ccc(Oc3ccnc4[nH]c(=O)cnc34)cc2F)cc1`: the Tmax in data set [1] was determined as 3 h. Besides, in data set [2], the Ratio turned out to be 2240. The molecule further had a GI50 in data set [4] of 15 nM. Also, the bioavailability in data set [5] was 24%. Moreover, the highest level in data set [6] (Cmax) was 33.6 µM. For the same molecule, the half-life in data set [7] is 5.9 h. Further, the IC50 in data set [8] was 24 nM.
As for `O=C(Nc1ccc(Oc2ccnc3[nH]c(=O)c(=O)[nH]c23)cc1)Nc1ccc(Cl)c(C(F)(F)F)c1`, the values for the IC50 in data set [3] and in data set [8] were 21 nM and 5200 nM, respectively. Also, the GI50 in data set [4] was 3190 nM.
Consider `CN1CCN(c2cnc3c(Oc4ccc(NC(=O)Nc5cc(C(F)(F)F)ccc5F)c(F)c4)ccnc3n2)CC1`, for which the figures for the IC50 in data set [3] and in data set [8] were 110 nM and 16000 nM, respectively. This molecule also returned a GI50 in data set [4] of 120 nM.
With `O=C(Nc1ccc(Oc2ccnc3ncc(=O)[nH]c23)cc1)Nc1cc(C(F)(F)F)ccc1F`, the IC50 in data set [3] came out at 1290 nM; in data set [8] it was 4200 nM. For the same molecule, the GI50 in data set [4] amounted to 4000 nM.
For `CSc1cc(Oc2ccnc3[nH]c(=O)cnc23)ccc1NC(=O)Nc1ccc(Cl)c(C(F)(F)F)c1`, in that order: 4 nM, 187 nM and 118 nM.
Take `CSc1cc(Oc2ccnc3[nH]c(=O)cnc23)ccc1NC(=O)Nc1cc(C(F)(F)F)ccc1F`: the IC50 in data set [3] came out at 4 nM; in data set [8], 195 nM. Also, the GI50 in data set [4] worked out at 96 nM.
On the same counts, the results for `Cc1nc2c(Oc3cccc(NC(=O)c4cccc(C(C)(C)C)c4)c3)ccnc2[nH]c1=O` are 10 nM, 1430 nM and 890 nM.
For `CSc1cc(Oc2ccnc3ncc(=O)[nH]c23)ccc1NC(=O)Nc1cc(C(C)(C)C)nn1-c1ccccc1`, in that order: 450 nM, 101 nM and 27 nM.
On the same counts, the results for `O=C(Nc1cc(C(F)(F)F)ccc1F)Nc1ccc(Oc2ccnc3[nH]c(=O)c(C(F)(F)F)nc23)c2ccccc12` are 134 nM, greater than 10000 nM and greater than 10000 nM.

(Values after ChEMBL document CHEMBL1212820, “Novel hinge binder improves activity and pharmacokinetic properties of BRAF inhibitors” (J Med Chem, 2010).)
